In PMC6637745 (Journal of medicinal chemistry, 2018):

Tests used:
5-HT1A-1E = assay: NIMH-PDSP binding affinity panel; conditions: read-out: affinity
5-HT2A-2C = assay: NIMH-PDSP binding affinity panel; conditions: read-out: affinity
5-HT3-7 = assay: NIMH-PDSP binding affinity panel; conditions: read-out: affinity
A (adenosine) = assay: NIMH-PDSP binding affinity panel; conditions: read-out: affinity
α1A-1C = assay: NIMH-PDSP binding affinity panel; conditions: read-out: affinity
α2A-2C = assay: NIMH-PDSP binding affinity panel; conditions: read-out: affinity
β1–3 = assay: NIMH-PDSP binding affinity panel; conditions: read-out: affinity
AMPA = assay: NIMH-PDSP binding affinity panel; conditions: read-out: affinity
BZP (benzodiazepine) = assay: NIMH-PDSP binding affinity panel; conditions: read-out: affinity
Ca+ channel = assay: NIMH-PDSP binding affinity panel; conditions: read-out: affinity
CB1, CB2 = assay: NIMH-PDSP binding affinity panel; conditions: read-out: affinity; CB1, CB2 cannabinoid
D1-D5 = assay: NIMH-PDSP binding affinity panel; conditions: read-out: affinity; D1-D5 dopamine
DAT = DAT (Homo sapiens, UniProt Q01959); assay: NIMH-PDSP binding affinity panel
DOR = DOR (Homo sapiens, UniProt P41143); assay: NIMH-PDSP binding affinity panel
Sequence of DOR (P41143 whole entry): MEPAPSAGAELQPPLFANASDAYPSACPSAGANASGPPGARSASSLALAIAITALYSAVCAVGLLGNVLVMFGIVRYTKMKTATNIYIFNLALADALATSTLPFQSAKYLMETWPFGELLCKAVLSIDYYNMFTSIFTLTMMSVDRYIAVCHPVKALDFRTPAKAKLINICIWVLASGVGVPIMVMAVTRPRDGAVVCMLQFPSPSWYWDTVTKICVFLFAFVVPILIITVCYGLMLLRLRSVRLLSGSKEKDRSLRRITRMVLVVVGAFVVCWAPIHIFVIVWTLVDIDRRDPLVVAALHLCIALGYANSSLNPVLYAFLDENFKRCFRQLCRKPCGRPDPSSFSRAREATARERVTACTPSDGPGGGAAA

H1 = H1 (Homo sapiens, UniProt P35367); assay: NIMH-PDSP binding affinity panel
HERG = HERG (Homo sapiens, UniProt Q12809); assay: NIMH-PDSP binding affinity panel
Sequence of HERG (Q12809 whole entry): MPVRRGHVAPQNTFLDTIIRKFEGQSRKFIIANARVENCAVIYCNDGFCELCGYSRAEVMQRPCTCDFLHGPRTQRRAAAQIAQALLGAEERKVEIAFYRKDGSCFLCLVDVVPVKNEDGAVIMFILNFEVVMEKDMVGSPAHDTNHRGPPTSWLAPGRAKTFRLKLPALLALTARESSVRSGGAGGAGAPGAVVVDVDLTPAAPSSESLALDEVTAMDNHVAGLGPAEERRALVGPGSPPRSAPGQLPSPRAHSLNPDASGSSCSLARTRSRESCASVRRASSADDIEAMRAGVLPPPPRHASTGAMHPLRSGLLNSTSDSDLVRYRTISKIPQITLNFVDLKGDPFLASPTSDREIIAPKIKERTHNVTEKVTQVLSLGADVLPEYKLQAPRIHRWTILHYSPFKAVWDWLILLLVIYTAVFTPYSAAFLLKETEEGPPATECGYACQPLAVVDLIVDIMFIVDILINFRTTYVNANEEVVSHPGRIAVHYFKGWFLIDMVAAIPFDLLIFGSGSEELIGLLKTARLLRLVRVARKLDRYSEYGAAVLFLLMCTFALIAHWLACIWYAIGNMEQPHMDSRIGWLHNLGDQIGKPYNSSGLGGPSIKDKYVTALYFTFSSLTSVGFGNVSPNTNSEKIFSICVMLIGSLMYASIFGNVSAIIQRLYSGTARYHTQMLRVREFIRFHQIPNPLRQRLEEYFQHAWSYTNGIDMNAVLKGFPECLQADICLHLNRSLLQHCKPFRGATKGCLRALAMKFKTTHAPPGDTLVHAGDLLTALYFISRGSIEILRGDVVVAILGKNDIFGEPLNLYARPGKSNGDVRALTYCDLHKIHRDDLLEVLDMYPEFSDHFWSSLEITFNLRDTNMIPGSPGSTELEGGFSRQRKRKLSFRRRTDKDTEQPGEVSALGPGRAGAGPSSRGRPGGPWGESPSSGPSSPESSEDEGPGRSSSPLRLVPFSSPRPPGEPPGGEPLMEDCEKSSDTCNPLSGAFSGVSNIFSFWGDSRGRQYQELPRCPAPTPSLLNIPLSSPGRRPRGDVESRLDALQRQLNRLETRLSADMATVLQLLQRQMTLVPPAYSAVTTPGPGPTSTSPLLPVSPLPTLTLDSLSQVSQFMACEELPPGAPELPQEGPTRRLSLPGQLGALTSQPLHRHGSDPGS

GABA = assay: NIMH-PDSP binding affinity panel; conditions: read-out: affinity
[1] = target: EP (prostanoid receptors); assay: NIMH-PDSP binding affinity panel; conditions: read-out: affinity
I = assay: NIMH-PDSP binding affinity panel; conditions: read-out: affinity
KOP = KOP (Homo sapiens, UniProt P41145); assay: NIMH-PDSP binding affinity panel
KA (kainate) = assay: NIMH-PDSP binding affinity panel; conditions: read-out: affinity
M (muscarinic) = assay: NIMH-PDSP binding affinity panel; conditions: read-out: affinity
mGluR = assay: NIMH-PDSP binding affinity panel; conditions: read-out: affinity, metabotropic glutamate receptors
MDR1 = MDR1 (Homo sapiens, UniProt P08183); assay: NIMH-PDSP binding affinity panel
Sequence of MDR1 (P08183 whole entry, species assumed): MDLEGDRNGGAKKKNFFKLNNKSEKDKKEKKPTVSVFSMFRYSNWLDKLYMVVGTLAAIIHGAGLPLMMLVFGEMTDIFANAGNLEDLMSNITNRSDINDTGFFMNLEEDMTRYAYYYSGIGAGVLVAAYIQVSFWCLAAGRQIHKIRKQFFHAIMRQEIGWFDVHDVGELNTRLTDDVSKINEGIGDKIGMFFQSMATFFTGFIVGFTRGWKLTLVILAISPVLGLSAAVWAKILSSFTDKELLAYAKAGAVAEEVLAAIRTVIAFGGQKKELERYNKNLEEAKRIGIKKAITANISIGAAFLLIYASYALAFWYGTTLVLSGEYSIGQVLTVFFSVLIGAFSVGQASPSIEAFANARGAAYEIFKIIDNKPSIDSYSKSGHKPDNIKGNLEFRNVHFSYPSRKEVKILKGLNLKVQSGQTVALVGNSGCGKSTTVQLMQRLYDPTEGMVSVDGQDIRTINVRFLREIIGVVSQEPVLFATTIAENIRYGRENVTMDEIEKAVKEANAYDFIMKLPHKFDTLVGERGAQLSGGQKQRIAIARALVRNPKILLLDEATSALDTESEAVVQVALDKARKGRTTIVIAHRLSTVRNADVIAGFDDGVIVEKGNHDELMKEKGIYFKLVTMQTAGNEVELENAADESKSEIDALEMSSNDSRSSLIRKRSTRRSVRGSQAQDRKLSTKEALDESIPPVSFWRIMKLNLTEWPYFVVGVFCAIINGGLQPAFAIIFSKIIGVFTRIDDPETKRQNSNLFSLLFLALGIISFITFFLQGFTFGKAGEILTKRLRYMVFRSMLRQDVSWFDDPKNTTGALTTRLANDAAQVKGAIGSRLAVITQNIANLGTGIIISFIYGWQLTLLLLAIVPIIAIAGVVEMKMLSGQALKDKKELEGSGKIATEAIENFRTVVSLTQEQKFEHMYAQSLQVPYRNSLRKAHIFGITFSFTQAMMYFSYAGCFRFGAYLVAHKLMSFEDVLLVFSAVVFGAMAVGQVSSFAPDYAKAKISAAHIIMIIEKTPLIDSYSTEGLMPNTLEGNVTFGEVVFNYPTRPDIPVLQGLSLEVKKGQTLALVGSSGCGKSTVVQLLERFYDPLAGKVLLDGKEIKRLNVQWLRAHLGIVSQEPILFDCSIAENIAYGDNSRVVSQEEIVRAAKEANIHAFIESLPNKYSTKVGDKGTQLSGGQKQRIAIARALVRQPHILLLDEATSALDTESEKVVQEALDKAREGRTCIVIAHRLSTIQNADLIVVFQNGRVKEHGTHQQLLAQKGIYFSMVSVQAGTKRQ

NET = NET (Homo sapiens, UniProt P23975); assay: NIMH-PDSP binding affinity panel
Sequence of NET (P23975 whole entry): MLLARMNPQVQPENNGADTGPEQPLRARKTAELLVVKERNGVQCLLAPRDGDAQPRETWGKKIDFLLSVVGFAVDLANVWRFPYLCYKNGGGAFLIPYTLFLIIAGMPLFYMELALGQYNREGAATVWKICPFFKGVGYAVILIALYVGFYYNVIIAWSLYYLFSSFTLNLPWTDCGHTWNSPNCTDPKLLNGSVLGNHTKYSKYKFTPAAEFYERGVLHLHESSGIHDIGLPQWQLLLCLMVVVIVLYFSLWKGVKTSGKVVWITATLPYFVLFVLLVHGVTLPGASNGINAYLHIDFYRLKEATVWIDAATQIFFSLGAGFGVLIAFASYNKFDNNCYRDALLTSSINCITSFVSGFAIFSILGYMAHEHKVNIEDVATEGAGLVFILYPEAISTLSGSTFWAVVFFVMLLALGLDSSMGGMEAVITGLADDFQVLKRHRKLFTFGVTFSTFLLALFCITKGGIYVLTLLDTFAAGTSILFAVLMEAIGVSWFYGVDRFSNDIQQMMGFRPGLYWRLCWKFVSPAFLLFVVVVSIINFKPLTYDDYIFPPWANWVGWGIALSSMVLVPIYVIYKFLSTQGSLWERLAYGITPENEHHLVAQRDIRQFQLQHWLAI

NK (neurokinin) = assay: NIMH-PDSP binding affinity panel; conditions: read-out: affinity
NMΔA = assay: NIMH-PDSP binding affinity panel; conditions: read-out: affinity
NOP = NOP (Homo sapiens, UniProt P41146); assay: NIMH-PDSP binding affinity panel
Sequence of NOP (P41146 whole entry): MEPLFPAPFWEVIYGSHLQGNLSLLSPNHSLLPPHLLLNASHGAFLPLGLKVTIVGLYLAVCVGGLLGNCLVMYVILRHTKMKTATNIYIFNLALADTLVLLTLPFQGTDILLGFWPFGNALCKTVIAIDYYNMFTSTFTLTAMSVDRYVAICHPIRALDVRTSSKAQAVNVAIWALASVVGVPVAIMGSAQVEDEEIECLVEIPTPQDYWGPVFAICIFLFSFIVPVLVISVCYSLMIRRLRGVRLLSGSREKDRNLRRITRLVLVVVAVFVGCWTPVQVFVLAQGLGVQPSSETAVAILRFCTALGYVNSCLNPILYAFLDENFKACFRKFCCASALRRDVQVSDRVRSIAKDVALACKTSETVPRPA

NT (neurotrophin) = assay: NIMH-PDSP binding affinity panel; conditions: read-out: affinity
oxytocin = oxytocin (Homo sapiens, UniProt P30559); assay: NIMH-PDSP binding affinity panel
Sequence of oxytocin (P30559 whole entry): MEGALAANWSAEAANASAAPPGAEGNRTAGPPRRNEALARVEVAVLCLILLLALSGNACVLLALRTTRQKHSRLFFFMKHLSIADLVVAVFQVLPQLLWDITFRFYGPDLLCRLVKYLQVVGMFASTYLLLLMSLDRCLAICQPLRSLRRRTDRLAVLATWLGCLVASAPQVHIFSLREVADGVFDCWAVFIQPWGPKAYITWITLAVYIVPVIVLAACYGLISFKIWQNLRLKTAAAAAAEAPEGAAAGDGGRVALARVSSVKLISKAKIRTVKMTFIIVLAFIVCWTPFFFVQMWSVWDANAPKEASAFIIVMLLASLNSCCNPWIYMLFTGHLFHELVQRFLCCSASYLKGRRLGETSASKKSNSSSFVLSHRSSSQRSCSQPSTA

PBR = PBR (Homo sapiens, UniProt P30536); assay: NIMH-PDSP binding affinity panel
PKC = assay: NIMH-PDSP binding affinity panel; conditions: read-out: affinity, protein kinase C
SERT = SERT (Homo sapiens, UniProt P31645); assay: NIMH-PDSP binding affinity panel
Sequence of SERT (P31645 whole entry, species assumed): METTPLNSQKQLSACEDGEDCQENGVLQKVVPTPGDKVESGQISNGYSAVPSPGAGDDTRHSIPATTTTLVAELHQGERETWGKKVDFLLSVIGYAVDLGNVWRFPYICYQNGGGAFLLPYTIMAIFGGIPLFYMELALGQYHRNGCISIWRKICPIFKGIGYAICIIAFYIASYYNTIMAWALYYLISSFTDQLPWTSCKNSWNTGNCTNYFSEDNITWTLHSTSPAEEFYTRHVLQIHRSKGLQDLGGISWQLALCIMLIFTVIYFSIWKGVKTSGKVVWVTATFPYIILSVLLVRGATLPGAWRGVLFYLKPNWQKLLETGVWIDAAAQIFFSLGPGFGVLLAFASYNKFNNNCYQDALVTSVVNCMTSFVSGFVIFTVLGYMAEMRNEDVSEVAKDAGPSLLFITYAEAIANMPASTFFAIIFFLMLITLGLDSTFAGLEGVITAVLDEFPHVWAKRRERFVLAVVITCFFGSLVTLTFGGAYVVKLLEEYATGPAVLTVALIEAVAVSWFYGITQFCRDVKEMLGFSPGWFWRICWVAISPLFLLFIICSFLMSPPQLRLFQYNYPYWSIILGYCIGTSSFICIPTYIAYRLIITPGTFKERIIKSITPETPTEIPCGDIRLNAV

σ2 = σ2 (Homo sapiens, UniProt Q5BJF2); assay: NIMH-PDSP binding affinity panel
Sequence of σ2 (Q5BJF2 whole entry): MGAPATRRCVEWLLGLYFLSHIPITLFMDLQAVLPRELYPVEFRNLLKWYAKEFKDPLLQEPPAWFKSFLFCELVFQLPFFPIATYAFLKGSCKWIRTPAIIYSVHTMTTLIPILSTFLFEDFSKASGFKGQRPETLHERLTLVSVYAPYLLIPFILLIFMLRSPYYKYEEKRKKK

Na + channel = assay: NIMH-PDSP binding affinity panel; conditions: read-out: affinity
smoothened = smoothened (Homo sapiens, UniProt Q99835); assay: NIMH-PDSP binding affinity panel
VMAT 1,2 = assay: NIMH-PDSP binding affinity panel; conditions: read-out: affinity; VMAT 1,2, vesicular monoamine transporter
[2] = target: all other tested biogenic brain receptors, transporters, enzymes, and protein targets; assay: NIMH-PDSP binding affinity panel; conditions: all other tested targets except H4R and σ1R
[3] = rodents, blood; cited from earlier work
[4] = over 100 cancer patients including GBM; cited from earlier work
cancer animal models = conditions: variety of cancer animal models; cited from earlier work
[5] = Lipophilicity by shake flask method; format: physicochemical; conditions: 1-octanol / phosphate buffer, n = 4
How it was run: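 The [11C]-labelled test compound was partitioned between 1-octanol and freshly prepared phosphate buffer by shake flask, and the result expressed as log Poct/water.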

[6] = Stability in ethanol–saline formulation; format: physicochemical; conditions: 5% ethanol–saline formulation, sterile conditions, 4 h, n = 4
How it was run: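 The stability of the [11C]-labelled test compound was checked by reverse-phase HPLC with photodiode-array and sodium iodide radioactivity detectors.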

[7] = Baseline ex vivo biodistribution; format: in vivo, male white mice; conditions: mouse brain, followed by gradual washout
MT = assay: Blocking biodistribution with cold MPC-6827; format: in vivo, male white mice
How it was run: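 This was a blocking biodistribution. Unlabelled test compound (5 mg/kg iv) was given 20 min before tail-vein injection of the [11C] tracer at 100 ± 20 μCi in 10% ethanol–saline, with no anaesthesia. Tissues were harvested at 30 min, gamma-counted and expressed as %ID/g, with n = 3. Specific binding was taken from blocked versus baseline uptake.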

brain MT [8] = assay: microPET imaging in mice, baseline and blocking; format: in vivo, athymic nude male mice
How it was run: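 Mice were anaesthetised and transmission-scanned on a Trifoil PET/CT. The [11C] tracer (50 ± 10 μCi) was given by tail vein, followed by 60 min dynamic acquisition. Images were reconstructed with attenuation correction, Fourier rebinning and filtered back-projection, and summed over 0–60 min. In blocking scans, unlabelled test compound (5 mg/kg iv) was given before the tracer, with n = 3.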

brain MT [9] = assay: microPET imaging in rats; format: in vivo; conditions: male Sprague—Dawley rats, n = 2
How it was run: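 Anaesthetised Sprague–Dawley rats (n = 2) were transmission-scanned on a Trifoil PET/CT. The [11C] tracer (100 ± 20 μCi) was injected into the tail vein and acquired for 60 min. Reconstruction used attenuation correction, Fourier rebinning and filtered back-projection, and images were summed over 0–60 min.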

[10] = 30 min, MPC-6827 5 mg/kg iv 20 min prior to radioligand, n = 3

Compound: COc1ccc(N(C)c2nc(C)nc3ccccc23)cc1 [MPC-6827]
- Ki (5-HT1A-1E): > 10 µM
- Ki (5-HT2A-2C): > 10 µM
- Ki (5-HT3-7): > 10 µM
- Ki (A (adenosine)): > 10 µM
- Ki (α1A-1C): > 10 µM
- Ki (α2A-2C): > 10 µM
- Ki (β1–3): > 10 µM
- Ki (AMPA): > 10 µM
- Ki (BZP (benzodiazepine)): > 10 µM
- Ki (Ca+ channel): > 10 µM
- Ki (CB1, CB2): > 10 µM
- Ki (D1-D5): > 10 µM
- Ki (DAT): > 10 µM
- Ki (DOR): > 10 µM
- Ki (H1): > 10 µM
- Ki (HERG): > 10 µM
- Ki (GABA): > 10 µM
- Ki [1]: > 10 µM
- Ki (I): > 10 µM
- Ki (KOP): > 10 µM
- Ki (KA (kainate)): > 10 µM
- Ki (M (muscarinic)): > 10 µM
- Ki (mGluR): > 10 µM
- Ki (MDR1): > 10 µM
- Ki (NET): > 10 µM
- Ki (NK (neurokinin)): > 10 µM
- Ki (NMΔA): > 10 µM
- Ki (NOP): > 10 µM
- Ki (NT (neurotrophin)): > 10 µM
- Ki (oxytocin): > 10 µM
- Ki (PBR): > 10 µM
- Ki (PKC): > 10 µM
- Ki (SERT): > 10 µM
- Ki (σ2): > 10 µM
- Ki (Na + channel): > 10 µM
- Ki (smoothened): > 10 µM
- Ki (VMAT 1,2): > 10 µM
- Ki [2]: > 10 µM
- plasma binding [3]: 98.2%
- safety in human subjects [4]: proven to be safe
- tumor growth in cancer animal models (cancer animal models): suppression of tumor growth

Compound: Cc1nc(N(C)c2ccc(O[11CH3])cc2)c2ccccc2n1 [[^11C]MPC-6827]
- log Poct/water [5]: 3.8
- stability in formulation [6]: stable
- time of peak brain activity [7]: 5 min
- specific binding in brain (MT; [10]): 70%
- specific binding in heart (MT; [10]): 16%
- specific binding in lungs (MT; [10]): 30%
- specific binding in muscles (MT; [10]): 60%
- specific binding in pancreas (MT; [10]): 20%
- specific binding in the rest of the tested regions (MT; 30 min, regions other than brain, muscles, spleen, lungs, pancreas, heart): no significant specific binding
- displacement of kidney and liver binding (MT; blocking with cold MPC-6827, mice): not displaced
- ratio of specific to nonspecific binding in brain relative to muscle (MT; brain vs muscle, Figure 1B): 10 times
- BBB penetration and brain retention (microPET) (brain MT [8]; athymic nude male mice, n = 3, 0–60 min): penetrates the BBB and shows excellent retention in mouse brain
- radioligand binding in thyroid or salivary gland during blocking (microPET) (brain MT [8]; blocking with 5 mg/kg MPC-6827, mice): displaced
- blocking of brain activity (microPET) (brain MT [8]; iv 5 mg/kg unlabeled MPC-6827, n = 3): substantially blocked
- BBB penetration and brain retention (microPET) (brain MT [9]): BBB penetration and excellent retention
